# Screening results as filed in PubChem BioAssay.
# FLuc stim CS: firefly luciferase counter-screen for stimulation assays; P08659; ATPlite luciferase biochemical, luminescence, 10 min; 0 = ATP-free wells, 1 = DMSO control; activation factor at 10 µM; 200,000 tested, under 10 active; AID 1027;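 active = luciferase activation factor, scaled between plate controls, of at least 2 with compound at 10 µM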
# Target sequence (P08659 whole entry, looked up): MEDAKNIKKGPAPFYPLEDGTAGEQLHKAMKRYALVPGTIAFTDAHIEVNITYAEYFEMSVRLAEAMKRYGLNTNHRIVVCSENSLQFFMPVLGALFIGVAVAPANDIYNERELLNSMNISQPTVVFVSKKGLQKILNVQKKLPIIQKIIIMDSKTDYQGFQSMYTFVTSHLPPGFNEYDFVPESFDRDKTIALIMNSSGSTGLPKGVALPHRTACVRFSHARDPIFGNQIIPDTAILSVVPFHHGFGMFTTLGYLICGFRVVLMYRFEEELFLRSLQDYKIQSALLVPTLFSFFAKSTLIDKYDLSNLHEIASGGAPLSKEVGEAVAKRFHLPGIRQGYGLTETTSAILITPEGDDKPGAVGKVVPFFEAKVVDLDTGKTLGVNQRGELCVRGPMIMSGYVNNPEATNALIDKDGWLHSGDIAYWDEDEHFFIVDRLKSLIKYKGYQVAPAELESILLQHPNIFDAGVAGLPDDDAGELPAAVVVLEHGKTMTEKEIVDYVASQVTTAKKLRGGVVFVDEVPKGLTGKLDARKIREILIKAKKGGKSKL
#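 System: luciferase plus luciferin reagent, cell-free; medium: PBS as buffer for the ATP substrate; dosing: test compounds dosed from 2 mM stocks in 100% DMSO; timing: 10 min post-reagent at room temperature; measured by: luminescence measurement of luciferase light output; evaluation: luciferase activation, seen as luminescence increase over controls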
# NF-kB neuron act: compounds increasing NF-kB expression in human neuronal cells. NF-kB reporter expression; hits give high values. fold change at 12.5 µM. actives 1.6% (n = 190,000). AID 1239; in the data active = fold change above about 3.3
# FLuc inhib CS: counter-screen for luciferase assay inhibitors: firefly luciferase inhibition; P08659; ATPLite firefly luciferase biochemical luminescence, 10 min; actives 1.5% (n = 200,000); inhibition, % at 10 µM;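 active = inhibition above about 50% when tested at 10 µM, limit read from the data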
# STAT1 act: activators of IFN-gamma induced STAT1 signaling; NIH 3T3 STAT1-luciferase reporter, luminescence; 100% = IFN-gamma alone, no compound; activation (% of control), % at 5.5 µM; actives 2.6% (n = 200,000);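 active = activation above the screen-wide mean activation plus 3 SD, cut at about 130% in these data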;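 also: raw ratio to IFN-gamma control signal so 100% means no change and 0% no light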
# APP 5'UTR act: activates APP 5'UTR luciferase reporter. SH-SY5Y APP 5'UTR luciferase reporter, luminescence; zero percent = DMSO vehicle wells. activation, % at 2 µM. actives 1% (n = 190,000);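 active = activation above a set limit, based on mean plus 3 SD of controls, cut at about 140% in these data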
# * hit, by the source's call; . = no result given. The list is not random: actives were taken first. Their share in the collection is about 4.3%.
SMILES,FLuc stim CS,NF-kB neuron act,FLuc inhib CS,STAT1 act,APP 5'UTR act
Clc1cc(Br)ccc1OCCOCCN1CCOCC1,1,3.6*,-2.9,108.4,10.6
C=CCNC(=S)NC(CC(=O)OC)c1ccc2c(c1)OCO2 (stereo unspecified),1.1,1.39,-6.2,95.3,12.5
CCOC(=O)C1(CCCc2ccccc2)CCN(C(=O)c2cnn(CC)c2)CC1,1.1,1.14,-7.5,88.1,-14.6
O=c1[nH]c(N/N=C\c2ccc3c(c2)OCO3)nc2ccccc12,0.2,4.39*,75.8*,140.5*,205.1*
NS(=O)(=O)c1ccc(N=NN2CCCCC2)cc1,1,1.91,4.7,119.7,31.5
Cc1cccc2nc(CSc3nc4ccccc4o3)cn12,1,1.44,2.5,114.2,24.2
C=CCN(c1ccc(C(=O)Nc2ccc(NC(C)=O)cc2)cc1)S(C)(=O)=O,1.1,1.37,-7.0,99.5,-6.5
CCOc1ccc(CCNC(=O)CN2C(=O)NC(CCSC)C2=O)cc1OCC (stereo unspecified),1,1.15,-3.4,102.4,13.0
CN1C(=C2C(=O)OC(C)(C)OC2=O)Sc2ccccc21,0.9,1.55,9.0,130.1*,29.9
Cc1ccccc1C(=O)O/N=C(\N)c1ccncc1,0.3,1.93,68.9*,133.1*,37.2
N/C(=N\OC(=O)c1ccc2ccccc2c1)c1ccncc1,0.6,1.16,42.5,147.8*,149.2*
COc1cccc(/C=C/C(=O)Nc2cccc(C(C)=O)c2)c1OC,0.3,1.06,67.5*,114.7,70.2
COc1ccc(-n2cnc3cc(C(=O)NCCN4CCOCC4)ccc32)cc1,1,1.04,-2.8,116.4,14.4
CC(C)N1CCN(Cc2ccc3c(c2)Cc2ccccc2-3)CC1CCO (stereo unspecified),1.1,0.85,-5.0,102.9,2.2
COc1ccccc1/C=N/Nc1nccnc1Cl,0.7,2.2,25.7,109.9,95.2
Fc1ccc(Sc2cc(Cl)c(-c3ccccc3)nn2)cc1,1.1,1.04,-5.3,109.4,2.8
COc1ccc(C(O)c2nc3ccccc3s2)cc1 (stereo unspecified),1.1,1.19,-6.5,106.1,-1.0
O=C1c2ccccc2C(=O)N1CCc1c[nH]c2ccc(O)cc12,1,1.87,-3.8,132.3*,13.6
N/C(=N\OC(=O)c1cccs1)c1cccc(Br)c1,0.1,1.21,87.2*,136.3*,60.0
c1ccc(-c2noc(-c3cccc4ccccc34)n2)nc1,0.2,2.52,76.9*,107.1,80.7
O=C(O)c1cc(N/N=C/c2cccs2)ccc1Cl,1,1.94,1.6,108.4,151.9*
CCCNc1ncnc2c1cnn2-c1ccc(OC)cc1,0.6,5.88*,43.1,156.3*,192.9*
Nc1c(-c2ccccc2)c(CSc2nc3ccccc3[nH]2)nn1-c1ccc(C(=O)O)cc1,1,1.07,-3.8,99.5,-1.1
O=C(CNCC1CCCO1)NCc1ccco1 (stereo unspecified),1,1.04,-1.1,105.1,-16.9
Cc1nn(C2CCCO2)c(=O)nc1N (stereo unspecified),1,1.34,3.4,104.7,22.5
SMILES,FLuc stim CS,NF-kB neuron act,FLuc inhib CS,STAT1 act,APP 5'UTR act
Cc1ccc(S(=O)(=O)CCC(=O)N2CCN(c3ccc(Cl)cc3)CC2)cc1,1.1,0.7,-10.2,83.7,-9.3
COC(=O)c1ccc(NC(=O)CN(c2ccc(OC)cc2)S(C)(=O)=O)cc1,1,2.8,-4.9,134.0*,20.0
CC(C)c1cccc(C(C)C)c1NC(=O)COC(=O)C1=COCCO1,1.1,1.4,-10.6,97.5,11.3
COCCNC(=O)COc1ccc(Br)cc1Cl,1,1.13,-1.3,99.3,-0.2
CC(=O)c1c(C)[nH]c(C(=O)Nc2ccc3c(c2)OCCO3)c1C,0.6,5.47*,43.4,138.4*,193.4*
COc1ccc(C(=O)Nc2ccc3nc(C)sc3c2)cc1OC,0.9,0.97,13.5,117.8,27.3
CCCn1nnc(NC(=O)c2cccc(OCC)c2)n1,0.9,2.11,10.5,124.1,51.6
O=C(Nc1nc2c(ccc3ccccc32)s1)c1cc([N+](=O)[O-])ccc1N1CCOCC1,1,1.25,-0.1,131.1*,20.1
COc1ccc2occ(C(=O)c3ccccc3)c2c1,0.7,0.92,28.9,135.3*,36.1
Cc1ccc(C(=O)/C=C/c2ccc(F)cc2)o1,0.2,1.26,84.8*,103.9,1.4
Cc1cccc2cc(CNC3CCCC3)c(Cl)nc12,1.1,1.14,-5.0,109.4,4.5
c1ccn(-c2ccc(-c3ccn[nH]3)cc2)c1,0.5,2.72,52.4*,142.7*,86.8
C(#CCN1CCC(Cc2ccccc2)CC1)COCCOCc1ccccc1,1,0.89,-0.1,97.2,-25.8
Cc1nc2ccc(NC(=O)Cc3cccs3)cc2s1,0.6,2.52,38.5,135.5*,62.7
Cc1cc(C(=O)COC(=O)[C@H](C)NC(=O)c2ccco2)c(C)n1Cc1ccco1,0.4,1.21,56.2*,103.8,10.1
Cc1ccc(Nc2nc(CSc3nnnn3-c3ccccc3)cs2)cc1,1,0.77,-4.6,100.3,1.1
O=C(c1cc2c(=O)n3ccccc3nc2s1)N1CCOCC1,1,2.01,0.8,131.2*,45.3
CCOc1ccc(OCc2cccc(C(=O)N3CCOCC3)c2)cc1,0.3,3.43*,72.1*,24.3,-47.8
Cc1ccc(CSCC(=O)NCc2cccs2)cc1,1,1.08,-1.9,100.3,26.5
C/C(=N\N=C\c1ccc(N(C)C)cc1)c1cccc([N+](=O)[O-])c1,0.9,2.2,10.6,124.6,26.9
CCOC(=O)c1[nH]c(C)c(C(=O)Nc2ccc3c(c2)OCCO3)c1C,0.9,1.16,6.7,100.8,28.2
CS(=O)(=O)NCCOc1ccc(S(=O)(=O)NCCOc2ccccc2)cc1,1,1.02,-0.9,103.4,9.5
O/C(=C\c1nc2ccccc2nc1/C=C(\O)c1ccccc1)c1ccccc1,0.3,1.25,73.2*,133.6*,83.5
CCN(CC)C(=O)c1ccc2c(c1)nnn2C,1.1,1.14,-8.0,99.6,12.7
CCC(CO)Nc1ncnc2c1cnn2-c1ccc(Cl)cc1 (stereo unspecified),0.7,0.69,34.4,146.8*,162.5*
CN=c1scc(C)n1/N=C/c1cc(Br)c(O)c(Br)c1,0.7,5.49*,32.0,109.8,-4.0
Clc1ccc(C2=Nn3c(nnc3-c3cccs3)SC2)cc1,1,1.19,-3.4,97.6,-4.6
Cc1cc(Cl)ccc1OCCCC(=O)NO,1,3.87*,-2.9,88.0,19.1
Cc1cc2nc(-c3cccnc3SCC(=O)NC(C)C)[nH]c2cc1C,0.3,1.24,70.1*,126.0,62.6
Cc1nnc(NC(=O)c2sc3ccccc3c2Cl)s1,0,3.31*,96.7*,78.3,65.4
